Measurements taken from ChEMBL document CHEMBL1123352, “Anticonvulsant activity of 2- and 3-aminobenzanilides” (J Med Chem, 1986).
Active and inactive are the calls of the source. The rule behind the calls is not given here.

What was measured:
Mus musculus [1] = assay: Anticonvulsant activity against maximal electroshock (MES) induced seizures in mice 30 minutes after ip administration of 600 mg/kg; NA=No activity; assay type: functional, organism-based; set-up: dose 600 mg/kg
Method in brief: (§1)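 Male Carworth Farms No. 1 mice were dosed ip with compound in 30% polyethylene glycol 400, at 30, 100 and 300 mg/kg and sometimes 600 mg/kg, and tested 30 min and 4 h later. A drop of 0.9% saline went in the eye, then 60-cycle AC at 50 mA was given for 0.2 s via corneal electrodes. Protection meant abolition of hind limb tonic extension.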

Mus musculus [2] = assay: Anticonvulsant activity against maximal electroshock (MES) induced seizures in mice 4 hours after ip administration of 600 mg/kg.; assay type: functional, organism-based; set-up: dose 600 mg/kg; method in brief: as §1
Mus musculus [3] = assay: Anticonvulsant activity against subcutaneous pentylenetetrazole induced convulsions in mice 30 min after ip administration of 600 mg/kg.; assay type: functional, organism-based; set-up: dose 600 mg/kg
Method in brief: (§2)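 Male Carworth Farms No. 1 mice were dosed ip with compound in 30% PEG 400, at 30–600 mg/kg, and read at 30 min and 4 h. Pentylenetetrazole was given at 85 mg/kg as a 0.5% solution sc in the posterior midline. Protection meant no single episode of clonic spasms lasting at least 5 s over a 30-min observation.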

Mus musculus [4] = assay: Anticonvulsant activity against subcutaneous pentylenetetrazole induced convulsions in mice 4 hours after ip administration of 600 mg/kg; No=No activity; assay type: functional, organism-based; set-up: dose 600 mg/kg; method in brief: as §2
Mus musculus [5] = assay: Compound was tested for toxicity by rotarod assay method in mice 30 min after ip administration at 600 mg/kg; no activity; assay type: organism-based; set-up: dose 600 mg/kg, route intraperitoneal; conditions: in vivo, 0.5 h
Mus musculus [6] = assay: Compound was tested for toxicity by rotarod assay method in mice 4 hours after ip administration at 600 mg/kg; no activity; assay type: organism-based; set-up: dose 600 mg/kg, route intraperitoneal; conditions: in vivo
Mus musculus [7] = assay: Anticonvulsant activity against maximal electroshock (MES) induced seizures in mice 30 minutes after ip administration of 600 mg/kg; A=Active; assay type: functional, organism-based; set-up: dose 600 mg/kg; method in brief: as §1
Mus musculus [8] = assay: Anticonvulsant activity against subcutaneous pentylenetetrazole induced convulsions in mice 4 hr after ip administration of 600 mg/kg.; assay type: functional, organism-based; set-up: dose 600 mg/kg; method in brief: as §2
Mus musculus [9] = assay: Compound was tested for toxicity by rotarod assay method in mice 30 min after ip administration of 600 mg/kg; no activity; assay type: organism-based; set-up: dose 600 mg/kg, route intraperitoneal; conditions: in vivo, 0.5 h
Mus musculus [10] = assay: Compound was tested for toxicity by rotarod assay method in mice 4 hours after ip administration of 600 mg/kg; NA=No activity; assay type: organism-based; set-up: dose 600 mg/kg, route intraperitoneal; conditions: in vivo
Mus musculus [11] = assay: Compound for anticonvulsant activity against maximal electroshock (MES)-induced seizures in mice after administration; assay type: functional; method in brief: as §1
Mus musculus [12] = assay: Anticonvulsant activity against maximal electroshock (MES) induced seizures in mice 30 minutes after ip administration of 300 mg/kg; A=Active; assay type: functional, organism-based; set-up: dose 300 mg/kg; method in brief: as §1
Mus musculus [13] = assay: Anticonvulsant activity against maximal electroshock (MES) induced seizures in mice 4 hours after ip administration of 300 mg/kg; A=Active; assay type: functional, organism-based; set-up: dose 300 mg/kg; method in brief: as §1
Mus musculus [14] = assay: Anticonvulsant activity against sc pentylenetetrazole-induced convulsions in mice 30 minutes after ip administration of 300 mg/kg; A=Active; assay type: functional, organism-based; set-up: dose 300 mg/kg; method in brief: as §2
Mus musculus [15] = assay: Compound was tested for toxicity by rotarod assay method in mice 30 min after ip administration of 600 mg/kg; A=Active; assay type: organism-based; set-up: dose 600 mg/kg, route intraperitoneal; conditions: in vivo, 0.5 h
Mus musculus [16] = assay: Compound was tested for toxicity by rotarod assay method in mice 4 hours after ip administration of 600 mg/kg; A=Active; assay type: organism-based; set-up: dose 600 mg/kg, route intraperitoneal; conditions: in vivo
Mus musculus [17] = assay: Anticonvulsant activity against maximal electroshock (MES) induced seizures in mice 4 hours after ip administration of 600 mg/kg; A=Active; assay type: functional, organism-based; set-up: dose 600 mg/kg; method in brief: as §1
Mus musculus [18] = assay: Anticonvulsant activity against sc pentylenetetrazole induced convulsions in mice 30 minutes after ip administration of 600 mg/kg; A=Active; assay type: functional, organism-based; set-up: dose 600 mg/kg; method in brief: as §2

SMILES	Anticonvulsant activity (Mus musculus [1])	Anticonvulsant activity (Mus musculus [2])	Anticonvulsant activity (Mus musculus [3])	Anticonvulsant activity (Mus musculus [4])	Toxicity (Mus musculus [5])	Toxicity (Mus musculus [6])	further results
Cc1ccc(C)c(NC(=O)c2cccc(N)c2)c1	inactive	inactive	inactive	inactive	Not Active	Not Active	–
Cc1ccc(NC(=O)c2ccccc2N)cc1	inactive	inactive	inactive	inactive	Not Active	Not Active	–
Cc1cccc(C(C)C)c1NC(=O)c1ccccc1N	–	inactive	inactive	–	–	–	Anticonvulsant activity (Mus musculus [7]): Active; Anticonvulsant activity (Mus musculus [8]): inactive; Toxicity (Mus musculus [9]): Not Active; Toxicity (Mus musculus [10]): Not Active
Cc1cccc(NC(=O)c2ccccc2N)c1	inactive	inactive	inactive	inactive	Not Active	Not Active	–
Cc1ccc(C)c(NC(=O)c2ccccc2N)c1	inactive	inactive	inactive	inactive	Not Active	Not Active	–
CCc1cccc(C(C)C)c1NC(=O)c1ccccc1N	inactive	inactive	inactive	inactive	Not Active	Not Active	–
Cc1ccc(NC(=O)c2ccccc2N)cc1C	inactive	inactive	inactive	inactive	Not Active	Not Active	–
Cc1cccc(C)c1NC(=O)c1ccc(N)cc1 [AMELTOLIDE]	–	–	–	–	–	–	ED50 (Mus musculus [11]): 2.6 mg/kg
Cc1cc(C)cc(NC(=O)c2cccc(N)c2)c1	–	–	–	–	–	–	Anticonvulsant activity (Mus musculus [12]): Active; Anticonvulsant activity (Mus musculus [13]): Active; Anticonvulsant activity (Mus musculus [14]): Active; Anticonvulsant activity (Mus musculus [8]): inactive; Toxicity (Mus musculus [15]): Active
Cc1cc(C)cc(NC(=O)c2ccccc2N)c1	inactive	inactive	inactive	inactive	Not Active	Not Active	–
Cc1ccc(NC(=O)c2cccc(N)c2)c(C)c1	inactive	inactive	inactive	inactive	Not Active	Not Active	–
CC(C)c1ccccc1NC(=O)c1ccccc1N	inactive	inactive	inactive	inactive	Not Active	Not Active	–
Cc1ccc(NC(=O)c2cccc(N)c2)cc1	–	–	inactive	–	–	–	Anticonvulsant activity (Mus musculus [12]): Active; Anticonvulsant activity (Mus musculus [13]): Active; Anticonvulsant activity (Mus musculus [8]): inactive; Toxicity (Mus musculus [9]): Not Active; Toxicity (Mus musculus [16]): Active
Cc1ccc(NC(=O)c2ccccc2N)c(C)c1	–	–	–	–	–	–	Anticonvulsant activity (Mus musculus [7]): Active; Anticonvulsant activity (Mus musculus [17]): Active; Anticonvulsant activity (Mus musculus [18]): Active; Anticonvulsant activity (Mus musculus [8]): inactive; Toxicity (Mus musculus [15]): Active; Toxicity (Mus musculus [10]): Not Active
